Among the data in ChEMBL document CHEMBL4308845, “Allosteric Activation of Striatal-Enriched Protein Tyrosine Phosphatase (STEP, PTPN5) by a Fragment-like Molecule” (J Med Chem, 2019) are Activity, ΔTm and Kd values, retold here.

pKd: −log10 of the molar value. The source made the active and inactive calls. The rule behind the calls is not given here.

Experiment [1] has as its target T1, Tyrosine-protein phosphatase non-receptor type 1 (Homo sapiens) (UniProt P18031).
T1 sequence (whole entry): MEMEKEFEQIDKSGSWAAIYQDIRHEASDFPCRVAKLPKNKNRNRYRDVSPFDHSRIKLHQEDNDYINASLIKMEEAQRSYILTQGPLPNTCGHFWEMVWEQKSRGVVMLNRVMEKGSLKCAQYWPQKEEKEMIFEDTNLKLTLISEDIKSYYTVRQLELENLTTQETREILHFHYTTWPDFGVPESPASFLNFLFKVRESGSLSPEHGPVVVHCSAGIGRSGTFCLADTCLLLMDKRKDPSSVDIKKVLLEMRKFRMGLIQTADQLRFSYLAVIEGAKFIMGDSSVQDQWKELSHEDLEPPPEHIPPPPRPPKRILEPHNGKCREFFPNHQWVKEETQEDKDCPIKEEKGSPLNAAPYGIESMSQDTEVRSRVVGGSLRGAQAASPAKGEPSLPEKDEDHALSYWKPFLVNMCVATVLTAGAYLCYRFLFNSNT
Put plainly: Activation of human PTP1B (1 to 405 residues) at 500 uM preincubated for 10 mins followed by pFYN substrate addition and measured after 1.5 hrs by AlphaLISA assay. Put shortly:
(§1)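 In-house PTP1B (1−405) at 500 pM final, preincubated 10 min at 24 °C with compound (up to 500 μM), then EDT-pY-Y-RKG-amide (1.4 μM final) or pFYN (20 μM final) added; 1.5 h at 24 °C, humidified. Stopped with 200 μM orthovanadate. Competition AlphaScreen using biotin-Ahx-EDT-pY-Y-RKG-amide (2.5 nM), anti-pTyr antibody 4G10 (500 pM), beads (5 μg/mL each), 2 h at 24 °C. Read against on-plate substrate standard curve.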
In general terms: Bead proximity is the source of the signal in Alpha formats.

The species entered for experiment [2] is Homo sapiens. Put plainly: Binding affinity to human STEP46 (197 to 565 residues) expressed in Escherichia coli BL21(DE3) assessed as increase in melting temperature at 500 uM by SYPRO Orange dye based DSF. Put shortly: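 STEP46 at 5 μM with 25× SYPRO Orange and 500 μM ligand (1% DMSO) in 20 mM HEPES pH 7.5, 50 mM NaCl, 1 mM TCEP, in duplicate. Heated 25 to 95 °C at 1 °C/min with reads every 0.5 °C. Tm taken from the minimum of the first-derivative curve; ΔTm relative to DMSO.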

Experiment [3] is filed under the species Homo sapiens. Put plainly: Activation of human STEP46 (197 to 565 residues) expressed in Escherichia coli BL21(DE3) at 300 uM preincubated for 10 mins followed by DiFMUP substrate addition and measured at 1 min time interval for 30 mins by fluorescence assay relative to control. In outline: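 STEP46 preincubated 10 min at room temperature with compound; reaction started with DiFMUP. Final: 100 nM STEP46, 1 μM DiFMUP, 50 mM HEPES, 0.02% Brij 35, 1 mM DTT, 5% DMSO. Fluorescence (ex 340/em 460 nm) every 1 min for 30 min at 37 °C; no-enzyme background subtracted. Linear slope expressed relative to enzyme without compound (100%).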

In experiment [4] the target is T1, Tyrosine-protein phosphatase non-receptor type 1 (Homo sapiens). Put plainly: Activation of human PTP1B (1 to 405 residues) at 500 uM preincubated for 10 mins followed by EDT-pY-Y-RKG-amide substrate addition and measured after 1.5 hrs by AlphaLISA assay. Put shortly: as §1
Experiment [5] has as its target T2, Tyrosine-protein phosphatase non-receptor type 5 (Homo sapiens) (UniProt P54829).
T2 sequence (whole entry): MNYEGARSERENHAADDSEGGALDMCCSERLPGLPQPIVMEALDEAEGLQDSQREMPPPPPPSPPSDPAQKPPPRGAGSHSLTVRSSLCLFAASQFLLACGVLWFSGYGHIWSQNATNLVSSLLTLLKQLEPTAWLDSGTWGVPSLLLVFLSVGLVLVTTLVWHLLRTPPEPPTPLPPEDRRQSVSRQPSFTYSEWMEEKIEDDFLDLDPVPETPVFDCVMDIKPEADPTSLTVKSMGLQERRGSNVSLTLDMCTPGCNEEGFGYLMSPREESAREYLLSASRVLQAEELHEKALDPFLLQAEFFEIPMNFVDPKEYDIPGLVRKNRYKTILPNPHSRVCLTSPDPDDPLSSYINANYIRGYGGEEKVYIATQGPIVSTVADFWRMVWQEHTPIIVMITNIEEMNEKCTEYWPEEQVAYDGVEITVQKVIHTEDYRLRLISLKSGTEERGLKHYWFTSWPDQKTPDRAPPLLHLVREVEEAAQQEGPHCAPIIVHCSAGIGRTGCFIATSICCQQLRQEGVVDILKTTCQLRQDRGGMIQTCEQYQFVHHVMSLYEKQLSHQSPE
Put plainly: Activation of human STEP PTP domain (281 to 563 residues) expressed in Escherichia coli BL21(DE3) at 500 uM using biotin-pFyn peptide substrate after 60 mins by AlphaLISA assay relative to control. Put shortly:
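AlphaLISA on the human STEP PTP domain (E. coli BL21(DE3)), 20 nM enzyme with 3 nM biotin-pFyn peptide, otherwise as for STEP46: 60 min at room temperature, anti non-phospho Src/Tyr416 antibody with orthovanadate stop, donor and acceptor beads, % of enzyme and no-enzyme controls.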

Experiment [6] has as its target T1, Tyrosine-protein phosphatase non-receptor type 1 (Homo sapiens). The experiment can be described thus: Binding affinity to human PTP1B by 1H,15N TROSY NMR spectral analysis.
Experiment [7] deals with T3, Tyrosine-protein phosphatase non-receptor type 5 (Homo sapiens, UniProt P54829).
T3 sequence (P54829 whole entry): T2 sequence (whole entry)
The experiment can be described thus: Binding affinity to human STEP PTP domain (281 to 563 residues) expressed in Escherichia coli BL21(DE3) by ITC. Put shortly:
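Desalted STEP PTP domain in 10 mM HEPES, 200 mM NaCl, 0.5 mM TCEP, pH 7.5. 200 μM protein titrated with 18 × 2 μL injections of 2 mM ligand at 25 °C. Single-site model fit gave ΔH, n, ΔS and Ka; mean ± SD of three independent titrations.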
(In general: Isothermal titration calorimetry measures the heat released or taken up as one component is titrated into another.)

Experiment [8] addresses T3, Tyrosine-protein phosphatase non-receptor type 5. Put plainly: Binding affinity to human 15N-labeled STEP PTP domain (281 to 563 residues) expressed in Escherichia coli OD2 by 1H,15N TROSY NMR spectral analysis. Put shortly:
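40 μM ¹⁵N-labeled STEP PTP domain (expressed in ¹⁵N OD2 medium) in 20 mM Tris-d11, 100 mM NaCl, 1 mM TCEP, pH 7.4, 8% D₂O, with 500 μM ligand and 1% DMSO-d₆ at 298 K. 2D spectra of 192 transients were compared by hand with the protein reference spectrum.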

For experiment [9], the species on record is Homo sapiens. Put plainly: Activation of human STEP46 (197 to 565 residues) expressed in Escherichia coli BL21(DE3) at 500 uM using biotin-pFyn peptide substrate after 60 mins by AlphaLISA assay relative to control. Put shortly: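 STEP46 (50 nM final) with biotinylated pFyn peptide (20 nM final) and compound in 1% DMSO, 60 min at room temperature in the dark. Detection by anti non-phospho Src/Tyr416 antibody in stop buffer containing 10 μM orthovanadate, plus protein A acceptor and streptavidin donor beads, 15 min each. % CTL computed against enzyme (100%) and no-enzyme (0%) controls.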

By ΔTm is commonly meant the change in melting temperature against a reference sample. The pKd is the negative decadic logarithm of the Kd, by convention in mol/L. Higher therefore signals a small Kd. `N=C(N)Nc1cc(C2CCNCC2)cc(C(F)(F)F)c1`: the result in experiment [1], in experiment [4] and in experiment [6] was inactive. For the same compound, the ΔTm in the experiment listed under Homo sapiens [2] was 1.4 °C. For the same compound, the results for the Activity (in the experiment filed under Homo sapiens [3]; in experiment [5]; in the experiment listed under Homo sapiens [9]) were 27%, 61% and 56%, respectively. In addition, the pKd in experiment [7] is 3.10; in experiment [8] it was 4.42.
